Data reported in article PMC10149104 (Journal of medicinal chemistry, 2023).

Experiments:
recombinant XPNPEP1 = recombinant XPNPEP1 (Homo sapiens, UniProt Q9NQW7); assay: Inhibition of recombinant XPNPEP1, H-Lys; format: biochemical; conditions: recombinant XPNPEP1
[1] = Stability in cell culture supernatants; format: in vitro ADME
Method in brief: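 Test compounds are incubated in conditioned medium collected from MV4;11 cultures for 24 h at 37 °C. Intact compound and the free acid product are then quantified by LC/MS, with species identified by retention time. Values are means ± SEM of three biological replicates.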

human resting T cells = assay: GSDMD cleavage in human resting T cells; format: cell-based; conditions: 20 μM, 24 h
Method in brief: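 Primary human T cells (>90% purity by flow cytometry) are thawed in RPMI-1640 with 10% FBS and cultured with 30 U/mL IL-2. Cells receive test compound for 24 h, then are washed twice in PBS and lysed by sonication. Protein is normalized before SDS-PAGE, and blots are probed with an anti-GSDMD rabbit polyclonal and imaged by infrared fluorescence.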

[2] = after 24 h; cited from earlier work
OCI-AML2 cells [3] = assay: CTG cell viability in WT and CARD8^−/− OCI-AML2 cells; format: cell-based, human; conditions: 24 h
Method in brief: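 Test compound was added by pintool at various concentrations to OCI-AML2 cells (WT or CARD8−/−) plated at 2000 cells/well in 384-well format, in RPMI 1640 with L-glutamine and 10% FBS. Cells were incubated for 24 h at 37 °C in 5% CO2. CellTiter-Glo was then added, plates were shaken for 2 min and held at 25 °C for 10 min, and luminescence was read.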

[4] = system: DOX-inducible CARD8 E274R mutant THP-1 cells; assay: CARD8 E274R mutant NT degradation assay in CARD8^−/− THP-1 cells; format: cell-based, human; conditions: DOX 100 ng/mL 16 h; VbP 10 μM, CQ31/CQ80 20 μM, VP-OMe 1 mM, MeBs 10 μM; 6 h
Method in brief: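 Parental CARD8-knockout THP-1 cells carry a stably integrated doxycycline-inducible CARD8 E274R construct. Cells are grown in RPMI 1640 with L-glutamine and 10% FBS at 37 °C in 5% CO2. They are induced with or without DOX (100 ng/mL, 16 h), then exposed to test compounds for 6 h.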

THP-1 cells = assay: LDH release and GSDMD cleavage in knockout THP-1 cells; format: cell-based, human; conditions: 20 μM, 24 h; for Pyroptosis in DPP8/9^−/− THP-1 cells: LDH release and GSDMD cleavage
recombinant human PEPD = molecular target: T1, recombinant human PEPD (Homo sapiens, UniProt P12955); assay: Inhibition of recombinant PEPD, alanine release assay; format: biochemical
T1 sequence (P12955 1-493): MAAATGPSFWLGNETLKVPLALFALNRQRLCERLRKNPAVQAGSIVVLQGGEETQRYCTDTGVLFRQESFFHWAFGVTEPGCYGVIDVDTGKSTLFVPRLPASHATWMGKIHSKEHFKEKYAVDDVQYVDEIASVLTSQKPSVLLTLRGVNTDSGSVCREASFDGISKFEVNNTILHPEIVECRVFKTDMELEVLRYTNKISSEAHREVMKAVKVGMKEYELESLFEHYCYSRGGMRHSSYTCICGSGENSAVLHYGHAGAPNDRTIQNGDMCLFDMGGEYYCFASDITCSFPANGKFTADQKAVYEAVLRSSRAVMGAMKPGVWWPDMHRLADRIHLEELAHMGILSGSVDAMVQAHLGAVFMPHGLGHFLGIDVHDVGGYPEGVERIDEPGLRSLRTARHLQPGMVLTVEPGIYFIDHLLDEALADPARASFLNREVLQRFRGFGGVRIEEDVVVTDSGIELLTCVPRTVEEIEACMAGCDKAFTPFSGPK

MV4;11 cells = assay: PI uptake in MV4; format: cell-based, human; conditions: 6.25 μM; WT, CASP1^−/−, CARD8^−/− cells
Method in brief: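 MV4;11 cells (WT, CASP1−/− or CARD8−/−) were plated at 2 × 10^4 cells/well in 384-well format in RPMI and treated with test compound (6.25 μM) for 6 h before PI uptake monitoring. PI was added at 10 μM final. Fluorescence (Ex/Em 535/617 nm) was read every 5 min at 37 °C, baseline-corrected to DMSO vehicle and normalised to maximum response.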

[5] = molecular target: CARD8-DPP9 ternary complex in HEK 293T^CASP1+GSDMD cells (Homo sapiens, UniProt Q86TI2); assay: dTAG-based CARD8-DPP9 ternary complex disruption assay; format: cell-based; conditions: dTAG-13 500 nM; VbP 10 μM, CQ31 20 μM, CQ80 20 μM, VP-OMe 1 mM; 6 h; LDH release
[6] = system: MV4;11, OCI-AML2, and THP-1 cells; assay: LDH release and GSDMD cleavage immunoblot in WT and CARD8^−/− cells; format: cell-based, human; conditions: 20 μM, 24 h, but not CARD8^−/−
OCI-AML2 cells [7] = assay: PI uptake in OCI-AML2 cells; format: cell-based, human; conditions: 6.25 μM, compared to CQ31
Method in brief: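 OCI-AML2 cells (2 × 10^4 per well, 384-well, RPMI) are treated with 6.25 μM compound, with PI added at 10 μM final. PI fluorescence (Ex/Em 535/617 nm) is recorded at 37 °C every 5 min over 6 h. Signals are baseline-corrected to DMSO vehicle and normalized to the maximum response. Values are means ± SEM of three biological replicates.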

[8] = system: N/TERT-1 immortalized keratinocytes; assay: CTG cell viability in N/TERT-1 keratinocytes; format: cell-based, human; conditions: VbP 10 μM, CQ compounds 20 μM, 24 h
Method in brief: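 N/TERT-1 keratinocytes are grown in keratinocyte serum-free medium with 1× penicillin/streptomycin, bovine pituitary extract (25 μg/mL) and EGF (0.2 ng/mL) at 37 °C in 5% CO2. Plating density is 2000 cells/well in 384-well plates, with compound added by pin tool. After 24 h, CellTiter-Glo reagent is added, plates are shaken 2 min, held 10 min at 25 °C, and luminescence is read. Values are means ± SEM of three biological replicates.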

[9] = system: BMDMs from C57BL/6J mice and RAW264.7 cells; assay: LDH release and GSDMD cleavage in mouse BMDMs and RAW264.7 cells; format: cell-based; conditions: VbP 10 μM, CQ31/CQ80 20 μM, 24 h
Method in brief: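 BMDMs: bone marrow is collected from femurs and tibias of 7–12-week-old C57BL/6J mice, strained (70 μm) and RBC-lysed. Cells are cultured 6 days at 37 °C in DMEM with 10% FBS and 15–20% L-cell medium, then replated. RAW264.7 cells are grown in DMEM with 10% FBS and seeded at 5 × 10^5 per well in 12-well plates. Both receive compound for 24 h. LDH is read relative to a Triton X-100 lysis control, and immunoblots use an anti-mouse GSDMD rabbit monoclonal. RAW264.7 data are means ± SEM, n = 3.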

Chain of CARD8-DPP9 ternary complex in HEK 293T^CASP1+GSDMD cells (Q86TI2 whole entry, one chain of several): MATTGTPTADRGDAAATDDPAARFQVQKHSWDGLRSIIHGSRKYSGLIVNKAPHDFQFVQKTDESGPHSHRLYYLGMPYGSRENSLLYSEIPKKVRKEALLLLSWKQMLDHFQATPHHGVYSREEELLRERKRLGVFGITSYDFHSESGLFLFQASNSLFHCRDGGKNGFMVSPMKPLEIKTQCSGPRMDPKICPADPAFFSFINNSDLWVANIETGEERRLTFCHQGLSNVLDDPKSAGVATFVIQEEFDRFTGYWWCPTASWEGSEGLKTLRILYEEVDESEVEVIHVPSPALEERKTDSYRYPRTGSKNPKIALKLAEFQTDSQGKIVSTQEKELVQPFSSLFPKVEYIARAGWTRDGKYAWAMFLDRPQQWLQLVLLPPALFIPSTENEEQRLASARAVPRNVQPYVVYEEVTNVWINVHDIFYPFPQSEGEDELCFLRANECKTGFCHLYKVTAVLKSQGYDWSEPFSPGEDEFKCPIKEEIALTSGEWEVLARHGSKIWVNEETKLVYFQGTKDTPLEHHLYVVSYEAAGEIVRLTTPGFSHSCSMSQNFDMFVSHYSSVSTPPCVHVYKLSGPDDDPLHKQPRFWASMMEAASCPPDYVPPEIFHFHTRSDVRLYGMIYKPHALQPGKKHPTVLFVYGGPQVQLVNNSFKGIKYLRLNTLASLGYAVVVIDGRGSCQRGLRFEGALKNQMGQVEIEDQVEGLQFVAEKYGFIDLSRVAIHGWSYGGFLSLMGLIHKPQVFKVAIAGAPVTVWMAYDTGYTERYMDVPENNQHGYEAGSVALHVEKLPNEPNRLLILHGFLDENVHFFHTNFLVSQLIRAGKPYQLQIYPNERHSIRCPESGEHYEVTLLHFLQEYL
Chain of recombinant XPNPEP1 (Q9NQW7 whole entry): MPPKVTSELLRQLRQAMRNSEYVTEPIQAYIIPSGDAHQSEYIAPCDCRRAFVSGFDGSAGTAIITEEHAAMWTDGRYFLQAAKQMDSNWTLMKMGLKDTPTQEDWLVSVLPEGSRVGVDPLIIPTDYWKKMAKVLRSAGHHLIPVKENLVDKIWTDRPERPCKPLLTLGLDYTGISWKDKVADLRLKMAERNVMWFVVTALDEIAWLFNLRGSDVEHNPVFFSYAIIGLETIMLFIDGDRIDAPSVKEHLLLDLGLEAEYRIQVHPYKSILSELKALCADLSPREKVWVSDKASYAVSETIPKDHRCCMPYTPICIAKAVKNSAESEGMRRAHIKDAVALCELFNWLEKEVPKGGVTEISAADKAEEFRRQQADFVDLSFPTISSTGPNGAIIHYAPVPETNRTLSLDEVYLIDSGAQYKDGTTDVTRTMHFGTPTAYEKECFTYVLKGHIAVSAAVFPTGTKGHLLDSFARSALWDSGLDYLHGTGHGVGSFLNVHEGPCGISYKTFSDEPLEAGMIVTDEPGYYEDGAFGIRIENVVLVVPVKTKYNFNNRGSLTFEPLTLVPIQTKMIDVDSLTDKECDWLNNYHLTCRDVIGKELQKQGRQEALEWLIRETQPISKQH

Row | Structure (SMILES) | XPNPEP1 inhibition (in words) (recombinant XPNPEP1) | Time to conversion to CQ04 [1] [min] | GSDMD cleavage in human resting T cells (human resting T cells) | De-esterification to CQ04 in cell culture [2] | Cell death in OCI-AML2 cells (OCI-AML2 cells [3]) | Additional cell death in CARD8 E274R assay (NT degradation) [4] | Sensitivity of PEPD and XPNPEP1 single knockout THP-1 cells (THP-1 cells) | Sensitivity of PEPD/XPNPEP1 double knockout THP-1 cells (THP-1 cells) | Pyroptosis in DPP8/9^−/− THP-1 cells (THP-1 cells) | PEPD inhibition (in words) (recombinant human PEPD) | PI uptake in MV4;11 cells (MV4;11 cells) | Pyroptosis after dTAG-13 treatment (ternary complex destabilization) [5] | LDH release and GSDMD cleavage [6] | Rate of lytic cell death by PI uptake in OCI-AML2 cells (OCI-AML2 cells [7]) | Fraction remaining intact ([1]; after 24 h at 37 °C) | Cell death in N/TERT-1 keratinocytes (human NLRP1 activation) [8] | Pyroptosis in mouse BMDMs and RAW264.7 cells (rodent NLRP1 activation) [9]
1 | COC(=O)[C@@H]1CCCN1C(=O)[C@@H](O)[C@H](N)CC(C)C [CQ31] | inhibited PEPD and XPNPEP1 similarly | ≤ 30 | induced GSDMD cleavage | completely de-esterified | induced cell death in WT but not CARD8^−/− | do not trigger as much degradation as MeBs | sensitive | completely resistant | neither CQ80 nor CQ31 induced any additional pyroptosis | inhibited PEPD and XPNPEP1 similarly | induced PI uptake in WT but not CASP1^−/− or CARD8^−/− | induce more pyroptosis after dTAG-13 treatment | induced lactate dehydrogenase (LDH) release and GSDMD cleavage |  |  |  | 
2 | COC(=O)[C@H](CC(C)C)NC(=O)[C@@H]1CCCN1C(=O)[C@@H](O)[C@H](N)CC(C)C [CQ80, Methyl ((2S,3R)-3-Amino-2-hydroxy-5-methylhexanoyl)-l-prolyl-l-leucinate] |  |  | induced GSDMD cleavage |  | induced cell death in WT but not CARD8^−/− | do not trigger as much degradation as MeBs | sensitive | completely resistant | neither CQ80 nor CQ31 induced any additional pyroptosis |  | induced PI uptake in WT but not CASP1^−/− or CARD8^−/− | induce more pyroptosis after dTAG-13 treatment | induced lactate dehydrogenase (LDH) release and GSDMD cleavage | caused more rapid lytic cell death | ~ 50% | does not activate | does not activate
3 | CC(C)[C@H](N)C(=O)N1CCC[C@H]1B(O)O [VbP, ValboroPro, reference compound] |  |  |  |  |  | did not cause substantially more death |  |  |  |  |  |  |  |  |  | induced cell death | induced pyroptosis
